# Reference: ChEMBL document CHEMBL4177648, “Benzofuran-dihydropyridine hybrids: A new class of potential bone anabolic agents” (Bioorg Med Chem, 2017)
# Calls of active or inactive are those of the source. The rule behind the calls is not given here.
# Legend:
# Calvarial osteoblast [1] = experiment: Upregulation of ALP mRNA levels in rat calvarial osteoblasts at 1 uM after 48 hrs by qRT-PCR analysis relative to control; assay type: functional
# Procedure, shortened: (§1)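 Rat pup calvarial osteoblasts were treated for 48 h with compound. Total RNA was extracted with TRIzol and checked by A260 and A260/A280. qRT-PCR used 45 cycles (94 °C, 62 °C, 72 °C steps) and was normalised to GAPDH. Fold change is over untreated cells; n=5, mean ± SEM.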
# Calvarial osteoblast [2] = experiment: Induction of mineralization in rat calvarial osteoblasts at 1 uM after 21 days by Alizarin-red dye based assay; assay type: functional, cell-based
# Procedure, shortened: (§2)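 Rat pup calvarial osteoblasts were seeded at 1×10^4 cells/well in differentiation medium with compound. Medium was changed every other day for 21 days. Cells were fixed in 4% paraformaldehyde and stained with 40 mM Alizarin red (pH 4.5). Stain was extracted with 10% acetic acid, heated to 85 °C, and neutralised with NH4OH. Absorbance was read at 405 nm.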
# Calvarial osteoblast [3] = experiment: Anabolic activity in rat calvarial osteoblasts assessed as induction of alkaline phosphatase activity at 1 pM after 48 hrs in presence of beta-glycerophosphate and ascorbic acid by p-nitrophenyl phosphate substrate based assay (reference value: 1 to 1.21); assay type: functional
# Calvarial osteoblast [4] = experiment: Upregulation of Runx2 mRNA levels in rat calvarial osteoblasts at 1 uM after 48 hrs by qRT-PCR analysis relative to control; assay type: functional; procedure, shortened: as §1
# Calvarial osteoblast [5] = experiment: Anabolic activity in rat calvarial osteoblasts assessed as induction of alkaline phosphatase activity after 48 hrs in presence of beta-glycerophosphate and ascorbic acid by p-nitrophenyl phosphate substrate based assay; assay type: functional, cell-based
# Calvarial osteoblast [6] = experiment: Anabolic activity in rat calvarial osteoblasts assessed as induction of alkaline phosphatase activity at 100 pM after 48 hrs in presence of beta-glycerophosphate and ascorbic acid by p-nitrophenyl phosphate substrate based assay (reference value: 1 to 1.21); assay type: functional
# Calvarial osteoblast [7] = experiment: Anabolic activity in rat calvarial osteoblasts assessed as induction of alkaline phosphatase activity at 100 uM after 48 hrs in presence of beta-glycerophosphate and ascorbic acid by p-nitrophenyl phosphate substrate based assay (reference value: 1 to 1.21); assay type: functional
# Calvarial osteoblast [8] = experiment: Anabolic activity in rat calvarial osteoblasts assessed as induction of alkaline phosphatase activity at 10 nM after 48 hrs in presence of beta-glycerophosphate and ascorbic acid by p-nitrophenyl phosphate substrate based assay (reference value: 1 to 1.21); assay type: functional
# Calvarial osteoblast [9] = experiment: Upregulation of Bmp2 mRNA levels in rat calvarial osteoblasts at 1 uM after 48 hrs by qRT-PCR analysis relative to control; assay type: functional; procedure, shortened: as §1
# Calvarial osteoblast [10] = experiment: Upregulation of Col1 mRNA levels in rat calvarial osteoblasts at 1 uM after 48 hrs by qRT-PCR analysis relative to control; assay type: functional; procedure, shortened: as §1
# Calvarial osteoblast [11] = experiment: Anabolic activity in rat calvarial osteoblasts assessed as induction of alkaline phosphatase activity at 1 uM after 48 hrs in presence of beta-glycerophosphate and ascorbic acid by p-nitrophenyl phosphate substrate based assay (reference value: 1 to 1.21); assay type: functional
# Calvarial osteoblast [12] = experiment: Upregulation of Osx mRNA levels in rat calvarial osteoblasts at 1 uM after 48 hrs by qRT-PCR analysis relative to control; assay type: functional; procedure, shortened: as §1
# Rattus norvegicus [13] = experiment: Osteogenic activity in Sprague-Dawley rat drill-hole fracture model assessed as increase in trabecular thickness at 10 mg/kg/day for 14 consecutive days by micro CT-scan analysis; assay type: functional, organism-based
# Procedure, shortened: (§3)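 Adult female Sprague-Dawley rats (200 ± 20 g, 12 weeks) under ketamine/xylazine anaesthesia received a 0.8 mm drill-hole defect in the femoral diaphysis, 2 cm above the knee. Dosing was oral at 10 mg·kg⁻¹·day⁻¹, or gum acacia vehicle, for 14 days starting the next day. The defect was scanned by micro-CT at 18 µm voxel and 70 kV; n=6/group.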
# Calvarial osteoblast [14] = experiment: Upregulation of Runx2 mRNA levels in rat calvarial osteoblasts at 10 nM after 48 hrs by qRT-PCR analysis relative to control; assay type: functional; procedure, shortened: as §1
# Rattus norvegicus [15] = experiment: Upregulation of Runx2 mRNA in rat pup calvarial tissue at >10 mg/kg/day administered subcutaneously for 3 consecutive days by qRT-PCR analysis; assay type: functional, organism-based
# Procedure, shortened: (§4)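 Rat pups received subcutaneous injections at the calvarial skull site of 0.1, 0.5, 1.0, 5.0, 10 or 20 mg·kg⁻¹·day⁻¹, or normal-saline vehicle, for 3 consecutive days. Calvaria were then collected, RNA was isolated with TRIzol, and Runx2 and Bmp2 were measured by qRT-PCR; n=5, mean ± SEM.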
# Rattus norvegicus [16] = experiment: Hepatotoxicity in Sprague-Dawley rat drill-hole fracture model assessed as morphological alterations at 10 mg/kg, po qd for 14 days by haematoxylin and eosin staining-based microscopic analysis; assay type: toxicity, organism-based; conditions: in vivo, 336 h
# Procedure, shortened: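 From the next day they were dosed orally for 14 days, 6 per group, with vehicle gum acacia in water. Livers were collected at the end, cut into 5 µm paraffin sections, dewaxed, stained with H&E and examined by light microscopy.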
# Rattus norvegicus [17] = experiment: Osteogenic activity in Sprague-Dawley rat drill-hole fracture model assessed as increase in mineral deposition at 10 mg/kg/day by calcein labeling-based confocal microscopy analysis
# Calvarial osteoblast [18] = experiment: Upregulation of ALP mRNA levels in rat calvarial osteoblasts at 100 pM after 48 hrs by qRT-PCR analysis relative to control; assay type: functional; procedure, shortened: as §1
# Calvarial osteoblast [19] = experiment: Cytotoxicity against rat calvarial osteoblasts at 100 uM after 48 hrs by MTT assay; assay type: cell-based
# Procedure, shortened: (§5)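 Primary osteoblasts from calvaria of 1–2-day-old rat pups, released by sequential dispase/collagenase P digestion and grown in α-MEM with 10% FCS to 70–80% confluence. Seeded at 2000 cells/well and treated with 1 pM to 100 µM for 48 h in differentiation medium (10 mM β-glycerophosphate, 50 µg/mL ascorbic acid). Viability read by MTT against untreated control; n=8, mean ± SEM.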
# Rattus norvegicus [20] = experiment: Osteogenic activity in Sprague-Dawley rat drill-hole fracture model assessed as increase in Bmp2 expression levels at 10 mg/kg/day by qRT-PCR analysis; assay type: functional, organism-based
# Calvarial osteoblast [21] = experiment: Upregulation of COL1 expression levels in rat calvarial osteoblasts at 100 pM after 48 hrs by Western blot analysis; assay type: functional, cell-based
# Rattus norvegicus [22] = experiment: Osteogenic activity in Sprague-Dawley rat drill-hole fracture model assessed as bone formation at 10 mg/kg/day by H and E staining-based analysis relative to control; assay type: functional, organism-based
# Procedure, shortened: (§6)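 Drill-hole femur defect in female Sprague-Dawley rats with oral dosing at 10 mg·kg⁻¹·day⁻¹ or gum acacia vehicle for 14 days. Bones were decalcified in EDTA and the callus at the defect site was stained with H&E; n=6/group.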
# Calvarial osteoblast [23] = experiment: Upregulation of Osx mRNA levels in rat calvarial osteoblasts at 100 pM after 48 hrs by qRT-PCR analysis relative to control; assay type: functional; procedure, shortened: as §1
# Calvarial osteoblast [24] = experiment: Upregulation of RUNX2 expression levels in rat calvarial osteoblasts at 100 pM after 48 hrs by Western blot analysis; assay type: functional, cell-based
# Calvarial osteoblast [25] = experiment: Upregulation of Bmp2 mRNA levels in rat calvarial osteoblasts at 10 nM after 48 hrs by qRT-PCR analysis relative to control; assay type: functional; procedure, shortened: as §1
# Calvarial osteoblast [26] = experiment: Cytotoxicity against rat calvarial osteoblasts at 0.000001 uM to 1 uM after 48 hrs by MTT assay; assay type: cell-based; conditions: 1 pM; procedure, shortened: as §5
# Calvarial osteoblast [27] = experiment: Upregulation of Col1 mRNA levels in rat calvarial osteoblasts at 10 nM after 48 hrs by qRT-PCR analysis relative to control; assay type: functional; procedure, shortened: as §1
# Rattus norvegicus [28] = experiment: Osteogenic activity in Sprague-Dawley rat drill-hole fracture model assessed as enhanced callus regeneration of femur bone at 10 mg/kg/day by H and E staining-based analysis; assay type: functional, organism-based; procedure, shortened: as §6
# Calvarial osteoblast [29] = experiment: Upregulation of Bmp2 expression levels in rat calvarial osteoblasts at 100 pM after 48 hrs by ELISA; assay type: functional, cell-based
# Procedure, shortened: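 Calvarial osteoblasts were seeded at 5×10^3 cells/well and treated 48 h at 100 pM in α-MEM with 1% charcoal-stripped FCS. BMP2 in the culture supernatant was measured by sandwich ELISA, with OD read at 450 nm.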
# Calvarial osteoblast [30] = experiment: Upregulation of BMP2 expression levels in rat calvarial osteoblasts at 100 pM after 48 hrs by Western blot analysis; assay type: functional, cell-based
# Calvarial osteoblast [31] = experiment: Induction of mineralization in rat calvarial osteoblasts at 0.1 nM to 10 nM after 21 days by Alizarin-red dye based assay; assay type: functional, cell-based; procedure, shortened: as §2
# Rattus norvegicus [32] = experiment: Osteogenic activity in Sprague-Dawley rat drill-hole fracture model assessed as increase in trabecular number at 10 mg/kg/day for 14 consecutive days by micro CT-scan analysis; assay type: functional, organism-based; procedure, shortened: as §3
# Rattus norvegicus [33] = experiment: Osteogenic activity in Sprague-Dawley rat drill-hole fracture model assessed as increase in connection density at 10 mg/kg/day for 14 consecutive days by micro CT-scan analysis; assay type: functional, organism-based; procedure, shortened: as §3
# Rattus norvegicus [34] = experiment: Upregulation of Bmp2 mRNA in rat pup calvarial tissue at 1 to 10 mg/kg/day administered subcutaneously for 3 consecutive days by qRT-PCR analysis; assay type: functional, organism-based; procedure, shortened: as §4
# Rattus norvegicus [35] = experiment: Upregulation of Bmp2 mRNA in rat pup calvarial tissue at >10 mg/kg/day administered subcutaneously for 3 consecutive days by qRT-PCR analysis; assay type: functional, organism-based; procedure, shortened: as §4
# Rattus norvegicus [36] = experiment: Upregulation of Runx2 mRNA in rat pup calvarial tissue at 1 to 10 mg/kg/day administered subcutaneously for 3 consecutive days by qRT-PCR analysis; assay type: functional, organism-based; procedure, shortened: as §4
# Rattus norvegicus [37] = experiment: Osteogenic activity in Sprague-Dawley rat drill-hole fracture model assessed as enhanced callus regeneration of femur bone at 10 mg/kg/day by calcein labeling based confocal microscopic method; assay type: functional
# Procedure, shortened: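 Drill-hole femur defect in female Sprague-Dawley rats with oral dosing at 10 mg·kg⁻¹·day⁻¹ for 14 days. Calcein (20 mg/kg i.p.) was given 2 days before autopsy. Acrylic-embedded 50 µm bone sections were imaged by confocal microscopy, and mean calcein intensity per pixel was quantified at the defect; n=6/group.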
# Calvarial osteoblast [38] = experiment: Upregulation of Bmp2 mRNA levels in rat calvarial osteoblasts at 100 pM after 48 hrs by qRT-PCR analysis relative to control; assay type: functional; procedure, shortened: as §1
# Calvarial osteoblast [39] = experiment: Upregulation of Runx2 mRNA levels in rat calvarial osteoblasts at 100 pM after 48 hrs by qRT-PCR analysis relative to control; assay type: functional; procedure, shortened: as §1
# Calvarial osteoblast [40] = experiment: Upregulation of Col1 mRNA levels in rat calvarial osteoblasts at 100 pM after 48 hrs by qRT-PCR analysis relative to control; assay type: functional; procedure, shortened: as §1
# Rattus norvegicus [41] = experiment: Osteogenic activity in Sprague-Dawley rat drill-hole fracture model assessed as increase in bone volume/trabecular volume at 10 mg/kg/day for 14 consecutive days by micro CT-scan analysis; assay type: functional, organism-based; procedure, shortened: as §3
smiles,measurement,setting,value
CCOC(=O)C1=C(C)NC2=C(C(=O)CCC2)C1c1cc(CC)c2oc(C(=O)c3ccc(OC)cc3)cc2c1 (configuration not stated),fold change (FC),Calvarial osteoblast [1],2 - 5.5
same,Activity,Calvarial osteoblast [2],Active
same,OD,Calvarial osteoblast [3],1.32
same,fold change (FC),Calvarial osteoblast [4],2 - 5.5
same,EC50,Calvarial osteoblast [5],10 µM
same,OD,Calvarial osteoblast [6],1.49
same,OD,Calvarial osteoblast [7],0.41
same,OD,Calvarial osteoblast [8],1.64
same,fold change (FC),Calvarial osteoblast [9],2 - 5.5
same,fold change (FC),Calvarial osteoblast [10],2 - 5.5
same,OD,Calvarial osteoblast [11],1.8
same,fold change (FC),Calvarial osteoblast [12],2 - 5.5
CCOC(=O)C1=C(C)NC2=C(C(=O)CCC2)C1c1cc(C(C)CC)c2oc(C(=O)c3ccc(C)cc3)cc2c1 (configuration not stated),Activity,Rattus norvegicus [13],Active
same,fold change (FC),Calvarial osteoblast [14],3.4
same,Activity,Rattus norvegicus [15],inactive
same,Activity,Rattus norvegicus [16],Non-Toxic
same,Activity,Rattus norvegicus [17],Active
same,fold change (FC),Calvarial osteoblast [18],4.5
same,Activity,Calvarial osteoblast [19],Toxic
same,OD,Calvarial osteoblast [3],1.14
same,Activity,Rattus norvegicus [20],Active
same,Activity,Calvarial osteoblast [21],Active
same,EC50,Calvarial osteoblast [5],0.0001 µM
same,OD,Calvarial osteoblast [6],1.32
same,Activity,Rattus norvegicus [22],Active
same,OD,Calvarial osteoblast [7],0.36
same,fold change (FC),Calvarial osteoblast [23],3.7
same,Activity,Calvarial osteoblast [24],Active
same,fold change (FC),Calvarial osteoblast [25],3.1
same,OD,Calvarial osteoblast [8],1.19
same,Activity,Calvarial osteoblast [26],Non-Toxic
same,fold change (FC),Calvarial osteoblast [27],3.7
same,Activity,Rattus norvegicus [28],Active
same,Activity,Calvarial osteoblast [29],Active
same,Activity,Calvarial osteoblast [30],Active
same,Activity,Calvarial osteoblast [31],Active
same,Activity,Rattus norvegicus [32],Active
same,Activity,Rattus norvegicus [33],Active
same,Activity,Rattus norvegicus [34],Active
same,Activity,Rattus norvegicus [35],inactive
same,Activity,Rattus norvegicus [36],Active
same,Activity,Rattus norvegicus [37],40%
same,fold change (FC),Calvarial osteoblast [38],4.5
same,OD,Calvarial osteoblast [11],1.16
same,fold change (FC),Calvarial osteoblast [39],3.9
same,fold change (FC),Calvarial osteoblast [40],5
same,Activity,Rattus norvegicus [41],Active
